# Activity calls are given as the source filed them. No cut-off for these calls is given here.
# How the values were obtained:
# [1] = Resistance index, ratio of IC50 for human SKOV3-MDR1-M6/6 cells to IC50 for human SKOV3 cells; type: functional
# Outline: (§1)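 Relative resistance is the SRB IC50 in the expressing line divided by the IC50 in the isogenic parental line. The pairs are HeLa WT-βIII over HeLa (βIII tubulin) and SK-OV-3 MDR-1-M6/6 over SK-OV-3 (P-glycoprotein).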
# HeLa [2] = assay: Antiproliferative activity against human HeLa cells after 48 hrs by SRB assay; type: functional, cell-based
# Outline: (§2)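 Cell growth measured by sulforhodamine B assay across a concentration range. IC50 is taken from the dose-response curves, as mean ± SD of at least 3 independent experiments, each run in triplicate. HeLa WT-βIII cells express βIII tubulin. SK-OV-3 MDR-1-M6/6 cells are the P-glycoprotein-expressing isogenic partner of parental SK-OV-3.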
# [3] = Antiproliferative activity against human SKOV3-MDR1-M6/6 cells after 48 hrs by SRB assay; type: functional, cell-based; details: SKOV3-MDR1-M6/6, 48 h; outline: as §2
# HeLa [4] = assay: Antiproliferative activity against human HeLa cells expressing wild type beta3 tubulin after 48 hrs by SRB assay; type: functional, cell-based; outline: as §2
# [5] = Induction of tubulin depolymerization in rat A-10 cells after 18 hrs by indirect immunofluorescence method; type: cell-based
# Outline: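 A-10 cells exposed to a wide range of concentrations. Microtubules stained by indirect immunofluorescence, with nuclei counterstained. The percentage of depolymerized cellular microtubules is estimated visually. EC50, the concentration giving 50% loss of cellular microtubules, is found by linear regression.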
# HeLa [6] = assay: Resistance index, ratio of IC50 for human HeLa cells expressing wild type beta3 tubulin to IC50 for human HeLa cells; type: functional; outline: as §1
# SK-OV-3 = assay: Antiproliferative activity against human SKOV3 cells after 48 hrs by SRB assay; type: functional, cell-based; details: SK-OV-3, 48 h; outline: as §2
# MDA-MB-435 [7] = assay: Antiproliferative activity against human MDA-MB-435 cells after 48 hrs by SRB assay; type: functional, cell-based; details: MDA-MB-435, 48 h; outline: as §2
# MDA-MB-435 [8] = assay: Antitumor activity against human MDA-MB-435 cells xenografted in athymic nude mouse assessed as tumor growth inhibition at 75 mg/kg, ip administered daily for 9 days measured on day 14; type: functional, organism-based
# Outline: (§3)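 Six-week-old female athymic nude mice implanted bilaterally with MDA-MB-435 cells. Dosing starts when tumors average 200 mm3. Drug given at 75 mg/kg/dose i.p. daily on days 0–8, solubilized in 2:1 Tween80:DMSO and diluted into PBS. Mice weighed twice weekly. On day 14, tumors excised and weighed and compared with control by unpaired two-tailed Student's t-test. Tumor volumes analysed by 2-way ANOVA with Dunnett's test.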
# Mus musculus [9] = assay: Toxicity in athymic nude mouse xenografted with human MDA-MB-435 cells assessed as overt toxicity at 75 mg/kg, ip administered daily for 9 days measured on day 14; type: organism-based; details: in vivo, 216 h; outline: as §3
# MDA-MB-435 [10] = assay: Antitumor activity against human MDA-MB-435 cells xenografted in athymic nude mouse assessed as reduction in mean tumor mass at 75 mg/kg, ip administered daily for 9 days measured on day 14; type: functional, organism-based; outline: as §3
# MDA-MB-435 [11] = assay: Antitumor activity against human MDA-MB-435 cells xenografted in athymic nude mouse assessed as tumor growth inhibition at 20 mg/kg, ip administered on day 2,4,6,8, and 11 measured on day 14; type: functional, organism-based
# Outline: (§4)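 Female athymic nude mice, six weeks old, bearing bilateral MDA-MB-435 xenografts averaging 200 mm3 at the start of treatment. […] Body weight recorded twice weekly through day 14. Tumor volumes analysed by 2-way ANOVA with Dunnett's post-hoc test.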
# Mus musculus [12] = assay: Toxicity in athymic nude mouse xenografted with human MDA-MB-435 cells assessed as body weight loss at 20 mg/kg, ip administered on day 2, 4, 6, 8 and 11 measured on day 14; type: organism-based; details: in vivo; outline: as §4
SMILES,IC50 (HeLa [2]),IC50 (HeLa [4]),EC50 [5],IC50 (SK-OV-3),IC50 (MDA-MB-435 [7]),Ratio IC50 [1],IC50 [3],Ratio IC50 (HeLa [6]),TGI (MDA-MB-435 [8]),Activity (Mus musculus [9]),Activity (MDA-MB-435 [10]),TGI (MDA-MB-435 [11]),Activity (Mus musculus [12])
CC(=O)O[C@H]1C(=O)[C@@]2(C)[C@H]([C@H](OC(=O)c3ccccc3)[C@]3(O)C[C@H](OC(=O)[C@H](O)[C@@H](NC(=O)c4ccccc4)c4ccccc4)C(C)=C1C3(C)C)[C@]1(OC(C)=O)CO[C@@H]1C[C@@H]2O [PACLITAXEL],1.5 nM,21.1 nM,–,–,2 nM,–,2330 nM,–,–,–,–,Active,2.5%
CCOC(=O)c1[nH]c(Cl)c(-c2ccc(OC)c(OC)c2OC)c1Cl,131 nM,140 nM,1000 nM,210 nM,116 nM,0.67,140 nM,1.1,–,–,–,–,–
CCOC(=O)c1[nH]c(C#N)c(-c2ccc(OC)c(OC)c2OC)c1Br,20.6 nM,26.1 nM,88 nM,26.2 nM,19.6 nM,1.6,42.2 nM,1.3,–,–,–,–,–
CCOC(=O)c1[nH]c(Br)c(-c2ccc(OC)c(OC)c2OC)c1Br,12.9 nM,15.7 nM,37 nM,15.2 nM,10.4 nM,0.7,10.6 nM,1.2,–,–,–,–,–

# The next lines start with results.
IC50 (HeLa [2]),IC50 (HeLa [4]),EC50 [5],IC50 (SK-OV-3),IC50 (MDA-MB-435 [7]),SMILES,Ratio IC50 [1],IC50 [3],Ratio IC50 (HeLa [6]),TGI (MDA-MB-435 [8]),Activity (Mus musculus [9]),Activity (MDA-MB-435 [10]),TGI (MDA-MB-435 [11]),Activity (Mus musculus [12])
29.4 nM,31.3 nM,108 nM,33.7 nM,25.3 nM,CCOC(=O)c1[nH]c(/C=N\O)c(-c2ccc(OC)c(OC)c2OC)c1Br,1.5,49.6 nM,1.1,–,–,–,–,–
5 nM,4.1 nM,9.2 nM,5.3 nM,2.7 nM,CCOC(=O)c1[nH]c(C=NO)c(-c2ccc(OC)c(OC)c2OC)c1Br (mixture of isomers),1.2,6.6 nM,0.9,Active,Non-Toxic,Active,–,–
18 nM,25 nM,56 nM,23.1 nM,14 nM,CCOC(=O)c1[nH]c(/C=N/O)c(-c2ccc(OC)c(OC)c2OC)c1Br,1.8,41.6 nM,1.4,–,–,–,–,–

# — ChEMBL document CHEMBL4033654, “Ortho group activation of a bromopyrrole ester in Suzuki-Miyaura cross-coupling reactions: Application to the synthesis of new microtubule depolymerizing agents with potent cytotoxic activities” (Bioorg Med Chem, 2017)
